Source: ChEMBL document CHEMBL1131318, “Synthesis and evaluation of compounds that facilitate the gastrointestinal absorption of heparin” (J Med Chem, 1998)

Experiments:
[1] = Mean peak APTT value was evaluated on rats by intracolonic instillation of a 25% aqueous propylene glycol solution of heparin (25 mg/kg) and compound (50 mg/kg).; type: functional, Rattus norvegicus
[2] = HPLC capacity factor (k') (artificial membrane chromatography); type: ADME
Method in brief: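 Immobilized artificial membrane (IAM) column; mobile phase 10 mM sodium phosphate pH 6.4 in 25% aqueous propylene glycol, 2 mL/min. Samples at 100 µg/mL in mobile phase, UV detection 220 nm, KI as void marker. k' of each compound divided by mean k' of a reference standard injected before and after each set of five compounds; reported as relative k' (log for comparisons).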

| Structure (SMILES) | Log relative k' [2] | Mean peak APTT [1] |
| --- | --- | --- |
| O=C(O)CCCCCCCNC(=O)C/C=C/c1ccccc1 | 0.7 | 73 |
| O=C(O)CCCCCCCNC(=O)c1ccccn1 | -0.52 | 23 |
| O=C(O)CCCCCCCNC(=O)c1cccnc1O | 0.9 | 22 |
| O=C(O)CCCCCCCNC(=O)c1ccccc1 | 0.09 | 21 |
| O=C(O)CCCCCCCNC(=O)c1cc(O)cc(O)c1 | -0.06 | 20 |
| COc1ccccc1C(=O)NCCCCCCCC(=O)O | 0.33 | 26 |
| Cc1ccc(C(=O)NCCCCCCCC(=O)O)c(O)c1 | 1.05 | 37 |
| O=C(O)CCCCCCCNC(=O)c1cccc(O)c1 | 0 | 23 |
| O=C(O)CCCCCCCNC(=O)c1cccc(I)c1 | 1.05 | 39 |
| O=C(O)CCCCCCCNC(=O)c1ccc(F)cc1 | 0.23 | 31 |
| Cc1cccc(C(=O)NCCCCCCCC(=O)O)c1O | 1.23 | 27 |
| O=C(O)CCCCCCCNC(=O)c1ccc(O)cc1O | 0.65 | 37 |
| O=C(O)CCCCCCCNC(=O)c1cccc(F)c1 | 0.29 | 35 |
| COc1ccc(C(=O)NCCCCCCCC(=O)O)c(O)c1 | 0.92 | 76 |
| O=C(O)CCCCCCCNC(=O)c1ccccc1C(=O)O | -1 | 23 |
| O=C(O)CCCCNC(=O)c1ccccc1O | -0.18 | 26 |
| O=C(O)CCCCCCCCCCNC(=O)c1ccc2ccccc2c1O | > 2.5 | 26 |
| Nc1ccccc1C(=O)NCCCCCCCC(=O)O | 0.02 | 24 |
| COc1ccccc1/C=C/CC(=O)NCCCCCCCCC(=O)O | 0.89 | 56 |
| O=C(O)CCCCCCCNC(=O)c1cccnc1Cl | -0.53 | 30 |
| O=C(O)CCCCCCCNC(=O)c1ccc([N+](=O)[O-])cc1 | 0.44 | 33 |
| O=C(O)CCCCCCCNC(=O)c1ccccc1OC(F)(F)F | -0.64 | 23 |
| O=C(O)CCCCCCCNC(=O)c1c(F)c(F)c(F)c(F)c1F | 0.41 | 22 |
| Cc1ccc(O)c(C(=O)NCCCCCCCC(=O)O)c1 | 1.03 | 56 |
| O=C(O)CCCCCCCNC(=O)Cc1ccccc1O | 0.12 | 21 |
| COc1cc([N+](=O)[O-])ccc1C(=O)NCCCCCCCC(=O)O | -0.55 | 25 |
| O=C(O)CCCCCCCNC(=O)c1ccccc1O [SALCAPROZIC ACID] | 0.68 | 125 |
| O=C(O)CNC(=O)c1ccccc1O [SALICYLURIC ACID] | -0.68 | 28 |

Second part, led by results:

| Log relative k' [2] | Structure (SMILES) | Mean peak APTT [1] |
| --- | --- | --- |
| 0.9 | O=C(O)CCCCCCCNC(=O)c1cccs1 | 22 |
| 0.23 | O=C(O)CCCCCCCNC(=O)c1c(F)cccc1Cl | 23 |
| 0.26 | O=C(O)CCCCCNC(=O)c1ccc(Cl)cc1O | 40 |
| -0.04 | O=C(O)CCCCCCCNC(=O)c1ccc(O)cc1 | 27 |
| 1.11 | O=C(O)CCCCCCCNC(=O)c1ccc([N+](=O)[O-])cc1O | 36 |
| 0.97 | O=C(O)CCCCCCCNC(=O)c1ccc(I)cc1 | 23 |
| 0.18 | O=C(O)CCCCCCCNC(=O)c1ccccc1Cl | 23 |
| 0.45 | Cc1ccccc1C(=O)NCCCCCCCC(=O)O | 25 |
| 0.11 | O=C(O)CCCCCCCNC(=O)c1ccccc1F | 25 |
| 1.7 | O=C(O)CCCCCCCNC(=O)c1cc2ccccc2cc1O | 71 |
| 2.29 | O=C(O)CCCCCCCCCCCNC(=O)C/C=C/c1ccccc1 | 41 |
| 0.46 | O=C(O)CCCCCCCNC(=O)c1cccc(O)c1O | – |
| 0.76 | O=C(O)CCCCCCCNC(=O)c1ccc(Br)cc1 | 60 |
| -0.41 | O=C(O)CCCNC(=O)c1ccccc1O | 25 |
| 1.43 | O=C(O)CCCCCCCNC(=O)c1ccc(Cl)cc1O | 94 |
| 2.32 | O=C(O)CCCCCCCCCCCNC(=O)c1ccccc1O | 44 |
| 0.51 | O=C(O)CCCCCCCNC(=O)c1cc(O)ccc1O | 25 |
| -0.28 | O=C(O)CCCCCCCNC(=O)C1CCCN1 (stereo not given) | 25 |
| 1.54 | O=C(O)CCCCCCCNC(=O)c1cc(Br)ccc1O | 111 |
| 0.81 | O=C(O)CCCCCCCNC(=O)c1cc2ccccc2oc1=O | 34 |

| Log relative k' [2] | Structure (SMILES) | Mean peak APTT [1] |
| --- | --- | --- |
| 1.12 | O=C(O)CCCCCCCNC(=O)c1c(O)cccc1O | 42 |
| 0.69 | O=C(O)CCCCCCCCNC(=O)C/C=C/c1ccccc1 | 140 |
| 1.04 | O=C(O)CCCCCCCCNC(=O)c1ccccc1O | 163 |
| 0.94 | O=C(O)CCCCCCCNC(=O)c1ccc(Cl)c([N+](=O)[O-])c1 | 34 |
| 1.43 | O=C(O)CCCCCCCCCNC(=O)c1ccccc1O | 153 |
| 0.36 | O=C(O)CCCCCCNC(=O)C/C=C/c1ccccc1 | 39 |
| 0.37 | O=C(O)CCCCCCNC(=O)c1ccccc1O | 56 |
| 0.15 | O=C(O)CCCCCCCNC(=O)C1CCCCC1 | 34 |
| 0.79 | COc1cc(Cl)ccc1C(=O)NCCCCCCCC(=O)O | 75 |
| 0.25 | O=C(O)CCCCCCCNC(=O)c1cc([N+](=O)[O-])ccc1Cl | 23 |
| 0.35 | O=C(O)CCCCCCCNC(=O)c1ccccc1I | 22 |
| 0.65 | O=C(O)CCCCCCCNC(=O)c1ccc(Cl)cc1 | 37 |
| -0.63 | O=C(O)CCNC(=O)c1ccccc1O | 22 |
| 0.04 | O=C(O)CCCCCNC(=O)c1ccccc1O | 24 |
| 1.88 | O=C(O)CCCCCCCCCCNC(=O)c1ccccc1O | 51 |
| 0.24 | O=C(O)CCCCCCCNC(=O)c1ccccc1Br | 21 |
| 0.81 | O=C(O)CCCCCCCNC(=O)c1cc(Cl)ccc1O | 56 |
| -0.47 | COc1ccccc1C(=O)NCCCCCC(=O)O | 27 |
| 1.72 | O=C(O)CCCCCCCNC(=O)c1cc(I)ccc1O | 32 |
| 2.1 | O=C(O)CCCCCCCNC(=O)c1ccc2ccccc2c1O | 31 |
